High-throughput results deposited in PubChem BioAssay by The Scripps Research Institute Molecular Screening Center.
Hits are enriched below; roughly 1.1% of the tested compounds scored in any of these assays.
procasp7 counter = procaspase-7 activators, primary screen, counter-screen for procaspase-3 activator project, biochemical, absorbance, HTS, human; activation, % at 8.5 µM; 0.093% of 330,000 active; Caspase-7 (Homo sapiens), P55210; recombinant procaspase-7, Ac-DEVD-pNA absorbance 405 nm; D23A/D198A/D206A triple mutant, cannot self-cleave; scale: DMSO 0, 5 µM enzyme 100; AID 463210, 2010;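 active = percent activation above the screen-wide mean plus 3 SD, cut at about 25% in these data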
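Detection: p-Nitroaniline absorbance at 405 nm, read at 0 and 120 min; system: Uncleavable procaspase-7 mutant enzyme; evaluation: % activation from two-timepoint absorbance difference, scaled to controls; times: 1 h enzyme–compound preincubation and 2 h substrate reaction, both 25 °C; buffer or medium: Zinc-free HEPES pH 7.4 with 300 mM NaCl, 0.01% Triton X-100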
proCasp3 act = activators of human procaspase-3 D3A mutant, primary screen, biochemical, absorbance, PC-3 D3A mutant, single concentration; Caspase-3 (Homo sapiens), P42574; recombinant procaspase-3 D3A, Ac-DEVD-pNA absorbance 405 nm; activation, % at 8.5 µM; 0.11% of 330,000 active;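 active = activation above the mean of all tested compounds plus 3 SD, cut at about 21% in these data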
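assay system = Procaspase-3 D3A mutant | signal = absorbance at 405 nm, 0 and 120 min | times = 1 h preincubation plus 2 h reaction at 25 °C | repeats = single replicate | read-out = % activation between DMSO and enzyme-spiked controls | medium = Zinc-free HEPES saline buffer with Triton X-100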
LYPLA1 inh = LYPLA1 inhibitors, primary screen, counter-screen for PME1 inhibitor project, biochemical, fluorescence polarization, FP-Rh probe ABPP; recombinant LYPLA1; 0.16% of 320,000 active; Acyl-protein thioesterase 1 (Homo sapiens), O75608; inhibition, % at 5.9 µM;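 active = inhibition above the mean of all tested compounds plus 3 SD, set per campaign, cut at about 14% in these data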;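 also: inhibitors block serine hydrolase probe labeling of LYPLA1 so polarization falls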
Target sequence (O75608 whole entry, looked up): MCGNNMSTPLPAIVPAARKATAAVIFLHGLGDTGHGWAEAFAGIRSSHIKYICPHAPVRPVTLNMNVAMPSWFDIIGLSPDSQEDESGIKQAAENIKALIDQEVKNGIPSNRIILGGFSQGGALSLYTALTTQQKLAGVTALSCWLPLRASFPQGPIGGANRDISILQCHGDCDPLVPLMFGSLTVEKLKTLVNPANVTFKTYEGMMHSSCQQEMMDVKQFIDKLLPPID
PREPL inh = PREPL enzyme inhibitors, primary screen, biochemical, fluorescence polarization; Prolyl endopeptidase-like (Homo sapiens), Q4J6C6; recombinant PREPL, fluorescence polarization activity-based probe; inhibition, % at 5.96 µM; 0.68% of 320,000 active
LYPLA2 inh = LYPLA2 inhibitors, primary screen, counter-screen for PME1 inhibitor project, biochemical, fluorescence polarization, FP-Rh probe ABPP; Acyl-protein thioesterase 2 (Homo sapiens), O95372; recombinant LYPLA2; inhibition, % at 5.9 µM; 0.38% of 320,000 active; AID 2177, 2009;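 active = inhibition above the screen-wide mean plus 3 SD, limit set per campaign, cut at about 26% in these data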
Target sequence (O95372 whole entry, looked up): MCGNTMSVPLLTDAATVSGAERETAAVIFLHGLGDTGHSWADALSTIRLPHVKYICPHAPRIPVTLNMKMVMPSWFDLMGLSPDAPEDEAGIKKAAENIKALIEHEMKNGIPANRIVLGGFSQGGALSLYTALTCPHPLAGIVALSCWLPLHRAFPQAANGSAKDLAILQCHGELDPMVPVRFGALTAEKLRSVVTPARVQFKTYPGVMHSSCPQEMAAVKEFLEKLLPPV
PREPL inh cf = human PREPL enzyme inhibitors, confirmation, biochemical, fluorescence polarization; shares compounds with PREPL inh; recombinant PREPL, fluorescence polarization activity probe; inhibition, % at 5.96 µM; 67% of 2,000 active
Large screens that a line does not name were inactive (follow-up assays come after a bar, where shown). Rule as the data show it, unless noted: active = inhibition above about 43%; inactive = the rest.

CN1CCN(c2ccc(NC(=O)c3ccc(-c4ccc(Br)cc4)o3)cc2)CC1	none
COc1nc(NCCN2CCOCC2)nc(Nc2ccc([N+](=O)[O-])cc2)n1	PREPL inh 47 | PREPL inh cf inactive
C=CCN1C(=O)c2ccc(C(=O)N(CCOC)c3c(N)n(CCCC)c(=O)[nH]c3=O)cc2C1=O	none
COc1cc(/C=C(\C#N)C(=O)c2ccc(O)c(O)c2)cc(I)c1O	PREPL inh 56 | PREPL inh cf inactive
Cc1ccc(C(=O)Oc2ccc(/C=C3\C(=N)N4N=C(N5CCOCC5)SC4=NC3=O)cc2)cc1	PREPL inh 62 | PREPL inh cf inactive
COc1ccc(-n2nc3c(N4CCC(C(=O)NCc5ccccc5C)CC4)nnc(C)c3c2C)cc1	none
O=C(Nc1cc(Cl)ccc1N1CCCC1)C1=COCCO1	PREPL inh 44.8 | PREPL inh cf inactive
O=[N+]([O-])c1ccc(CN2CCCCCC2)cc1	none
CCC1CCCCN1C(=O)COc1ccc2c(c1)OCO2 (stereo not drawn)	none
CN1CCN(C(=O)c2ccc3c(c2)S(=O)(=O)c2ccccc2C3=O)CC1	none
COc1cc2[nH]c3c(N4CCN(c5ccc(Cl)cc5)CC4)ncnc3c2cc1OC	PREPL inh 95 | PREPL inh cf 75
Cc1ccc(C)c(N2CCN(C(=S)Nc3ccc4nc(N5CCN(C)CC5)cc(C)c4c3)CC2)c1	PREPL inh 53.3 | PREPL inh cf inactive
Cc1ccccc1C(=O)Nc1nnc(SCC(=O)NC2CC2)s1	none
O=C(C[n+]1ccc(/C=C/c2ccccc2)cc1)c1ccc2c(c1)OCCO2	PREPL inh 63.2 | PREPL inh cf inactive
Cc1cc(C(=O)NNC(=O)c2ccc(Cl)c(S(N)(=O)=O)c2)c(C)o1	none (no result: LYPLA1 inh, LYPLA2 inh)
CCCCn1c(CCc2ccccc2)nc2cc3[nH]c(=O)c(C(C)C)nc3cc21	PREPL inh 43.5 | PREPL inh cf inactive
CC(=O)N1CCN(c2ccc(NCc3cccc4ccccc34)cc2)CC1	PREPL inh 78 | PREPL inh cf 62
C/C(=N\NC(=O)c1cccc(N/N=C(\C)c2ccncc2)c1)c1ccncc1	PREPL inh 51.9 | PREPL inh cf inactive
CCCCCN=C(N)N/N=C/c1c[nH]c2ccc(OC)cc12	PREPL inh 80.4 | PREPL inh cf 66.2
CCOC(=O)/C(C#N)=C\c1ccc(N2CCN(C/C=C/c3ccccc3)CC2)cc1	PREPL inh 51 | PREPL inh cf 46
O=C(O)c1cc(C(=O)O)c(-c2ccccc2)c(C(=O)O)c1	none
COc1ccc(-n2c(C)cc(/C=C3\C(=N)N4N=C(CC(=O)N5CCOCC5)SC4=NC3=O)c2C)c(OC)c1	none
NS(=O)(=O)c1cccc(NC(=O)CSc2nnc(C3CC3)n2C2CC2)c1	none
O=C(CNC(=O)c1sc2ccccc2c1Cl)NCc1ccc(F)cc1	none
Cc1cc(N2CCOCC2)nc2ccc(NC(=O)CCC(=O)N3CCCCC3)cc12	none
CCC(NC(=O)c1cc(COc2ccc(C)nc2)on1)c1ccc(C)cc1 (stereo not drawn)	none
N#CC1=C(N)C(C#N)(C#N)C(c2cccnc2)C2CC(c3ccccc3)CC=C12 (stereo not drawn)	PREPL inh 44.1 | PREPL inh cf inactive
CCCn1c(C)cc(-c2csc(N)n2)c1C	PREPL inh 44.3 | PREPL inh cf inactive
O=C(C[n+]1cc(-c2ccccc2)n2c1CCCCC2)c1ccc(Br)cc1	PREPL inh 54.1 | PREPL inh cf inactive
N#Cc1cccc(NC(=O)CSc2nnc(C3CC3)n2C2CC2)c1	PREPL inh 76.2 | PREPL inh cf inactive
COc1ccc(-n2nc3c(N4CCC(C(=O)NCCc5ccccc5C)CC4)nnc(C)c3c2C)cc1	PREPL inh 51.9 | PREPL inh cf inactive
COc1ccccc1NC(=O)N1CCCC1C(=O)NCc1ccccc1Cl (stereo not drawn)	none
O=C(COC(=O)c1cc(-c2cccs2)nn1-c1ccccc1)Nc1ccc(F)c([N+](=O)[O-])c1	none
COc1ccc(OC)c(NC(=O)C2CCC(CNc3c(N4CCOCC4)c(=O)c3=O)CC2)c1 (stereo not drawn)	none
COC(=O)C1CCN(CCCOc2ccc(CN3CCN(c4ccc([N+](=O)[O-])cc4)CC3)cc2)CC1	PREPL inh 52.2 | PREPL inh cf 44.0
CC(/C=C/c1ccco1)=N/NC(=O)c1ccc(C)nc1	PREPL inh 60 | PREPL inh cf inactive
O=C(Cn1cc[n+](CC(=O)c2ccc(Cl)cc2Cl)c1)c1ccc(Cl)cc1Cl	PREPL inh 46.2 | PREPL inh cf inactive
O=C1Nc2ccccc2S/C1=C/Nc1cccc(Cl)c1	PREPL inh 45 | PREPL inh cf inactive
Cc1ccc(NC(=O)CN(C)C(=O)Cn2c(=O)oc3ccccc32)cc1	none
CC(=O)N1CCN(c2ccc(NCc3ccc(C)s3)cc2)CC1	PREPL inh 54 | PREPL inh cf inactive
Cc1cccc(N2CCN(C(=S)Nc3ccc4nc(N5CCOCC5)cc(C)c4c3)CC2C)c1 (stereo not drawn)	PREPL inh 43.2 | PREPL inh cf inactive
CC(=O)N1CCN(c2ccc(NCc3ccc(-c4ccc(Br)cc4)o3)cc2)CC1	PREPL inh 71 (no result: LYPLA1 inh, LYPLA2 inh) | PREPL inh cf 66
O=C(c1ccco1)N1CCN(S(=O)(=O)c2c(Cl)cccc2Cl)CC1	none
COc1ccc(-n2nc(C(=O)NCC(=O)NCCc3ccc(OC)c(OC)c3)c3ccccc3c2=O)cc1Cl	none
COc1ccc(OCC(=O)N(Cc2ccc(C)o2)C2CCS(=O)(=O)C2)cc1 (stereo not drawn)	none
CCOC(=O)CSc1nnc(CCCCCN2C(=O)c3cccc4cccc(c34)C2=O)o1	none
COc1cccc(N2CCN(Cc3nc4ccccc4c(=O)[nH]3)CC2)c1	PREPL inh 48 | PREPL inh cf inactive
Cc1ccc(NC(=O)N2CCOCC2)c(C)c1	PREPL inh 87.3 | PREPL inh cf inactive
CN(C(=O)c1ccc(Cl)c([N+](=O)[O-])c1)C1(C)CCS(=O)(=O)C1 (stereo not drawn)	none
